Source: ChEMBL document CHEMBL1151781, “Selectivity of inhibitors of endocannabinoid biosynthesis evaluated by activity-based protein profiling” (Bioorg Med Chem Lett, 2008)
Calls of active or inactive are those of the source. The calls are words filed in the database; no cut-off is given here.

What was measured:
[1] = target: T1, Fatty-acid amide hydrolase 1 (Mus musculus) (UniProt O08914); test: Inhibition of FAAH in mouse brain at 0.01 to 100 uM treated for 30 mins by SDS-PAGE using rhodamine-tagged FP probe; assay type: tissue-based
T1 sequence (whole entry): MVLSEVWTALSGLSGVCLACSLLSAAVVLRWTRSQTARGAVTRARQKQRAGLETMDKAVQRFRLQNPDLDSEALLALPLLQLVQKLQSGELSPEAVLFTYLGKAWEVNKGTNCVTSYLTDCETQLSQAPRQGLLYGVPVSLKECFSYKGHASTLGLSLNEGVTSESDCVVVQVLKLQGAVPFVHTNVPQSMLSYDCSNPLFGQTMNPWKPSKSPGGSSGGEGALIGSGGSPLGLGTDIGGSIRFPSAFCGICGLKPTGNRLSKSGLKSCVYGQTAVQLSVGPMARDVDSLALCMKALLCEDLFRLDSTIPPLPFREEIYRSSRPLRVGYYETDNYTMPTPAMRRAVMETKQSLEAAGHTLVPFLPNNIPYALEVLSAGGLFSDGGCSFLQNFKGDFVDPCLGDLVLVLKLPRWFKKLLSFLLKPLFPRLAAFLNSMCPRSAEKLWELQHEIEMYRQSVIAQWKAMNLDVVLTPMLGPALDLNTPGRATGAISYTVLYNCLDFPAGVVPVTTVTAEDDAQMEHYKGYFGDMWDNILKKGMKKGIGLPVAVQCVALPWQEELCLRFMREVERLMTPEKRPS
Procedure, shortened: (§1)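 Mouse brain membrane proteome preincubated with inhibitor across 0.01-100 μM for 30 min. A rhodamine-tagged fluorophosphonate probe (FP-Rh) was then added for 60 min. Samples were resolved by SDS-PAGE, and probe labeling of each hydrolase band was read by in-gel fluorescence scanning.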

[2] = target: T2, Neutral cholesterol ester hydrolase 1 (Mus musculus) (UniProt Q8BLF1); test: Inhibition of KIAA1363 in mouse brain at 0.01 to 100 uM treated for 30 mins by SDS-PAGE using rhodamine-tagged FP probe; assay type: tissue-based; procedure, shortened: as §1
T2 sequence (whole entry): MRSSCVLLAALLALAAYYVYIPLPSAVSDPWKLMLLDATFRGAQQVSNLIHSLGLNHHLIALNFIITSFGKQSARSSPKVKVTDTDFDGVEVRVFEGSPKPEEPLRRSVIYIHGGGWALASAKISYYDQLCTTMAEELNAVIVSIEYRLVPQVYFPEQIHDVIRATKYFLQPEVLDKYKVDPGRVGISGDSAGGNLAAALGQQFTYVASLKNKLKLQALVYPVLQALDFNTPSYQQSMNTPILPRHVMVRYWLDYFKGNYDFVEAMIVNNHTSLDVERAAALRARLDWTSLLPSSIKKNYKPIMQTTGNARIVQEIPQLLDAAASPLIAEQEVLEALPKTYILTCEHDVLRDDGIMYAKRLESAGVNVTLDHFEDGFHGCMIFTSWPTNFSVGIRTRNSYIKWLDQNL

[3] = target: Monoglyceride lipase (Mus musculus) (UniProt O35678); test: Inhibition of MAGL in mouse brain at 0.01 to 100 uM treated for 30 mins by SDS-PAGE using rhodamine-tagged FP probe; assay type: tissue-based; procedure, shortened: as §1
Monoglyceride lipase (Mus musculus), sequence (O35678 whole entry): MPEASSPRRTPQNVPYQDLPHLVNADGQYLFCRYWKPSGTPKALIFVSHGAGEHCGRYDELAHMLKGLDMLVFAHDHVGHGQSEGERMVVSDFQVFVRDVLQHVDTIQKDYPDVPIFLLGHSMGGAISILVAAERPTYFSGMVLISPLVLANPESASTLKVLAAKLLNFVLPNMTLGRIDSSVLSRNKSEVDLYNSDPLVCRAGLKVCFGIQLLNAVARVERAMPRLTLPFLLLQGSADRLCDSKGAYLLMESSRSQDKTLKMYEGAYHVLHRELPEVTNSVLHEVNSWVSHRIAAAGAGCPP

[4] = target: Monoacylglycerol lipase ABHD6 (Mus musculus) (UniProt Q8R2Y0); test: Inhibition of ABHD6 in mouse brain at 0.01 to 100 uM treated for 30 mins by SDS-PAGE using rhodamine-tagged FP probe; assay type: tissue-based; procedure, shortened: as §1
Monoacylglycerol lipase ABHD6 (Mus musculus), sequence (Q8R2Y0 whole entry): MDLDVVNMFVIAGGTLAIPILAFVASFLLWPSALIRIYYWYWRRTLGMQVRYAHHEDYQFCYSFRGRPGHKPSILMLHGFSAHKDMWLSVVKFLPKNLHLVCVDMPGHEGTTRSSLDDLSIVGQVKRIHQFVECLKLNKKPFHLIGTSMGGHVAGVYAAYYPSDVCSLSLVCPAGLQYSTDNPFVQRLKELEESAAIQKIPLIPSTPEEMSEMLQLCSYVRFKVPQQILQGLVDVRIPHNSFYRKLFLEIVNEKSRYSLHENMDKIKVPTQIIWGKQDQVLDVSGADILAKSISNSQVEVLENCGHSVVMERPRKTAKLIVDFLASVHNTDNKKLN

[5] = target: T3, Diacylglycerol lipase-alpha (Mus musculus) (UniProt Q6WQJ1); test: Inhibition of DAGLalpha in mouse brain assessed as >15 average spectral count at 50 uM treated for 30 mins by ABPP-MudPIT assay; assay type: tissue-based
T3 sequence (whole entry): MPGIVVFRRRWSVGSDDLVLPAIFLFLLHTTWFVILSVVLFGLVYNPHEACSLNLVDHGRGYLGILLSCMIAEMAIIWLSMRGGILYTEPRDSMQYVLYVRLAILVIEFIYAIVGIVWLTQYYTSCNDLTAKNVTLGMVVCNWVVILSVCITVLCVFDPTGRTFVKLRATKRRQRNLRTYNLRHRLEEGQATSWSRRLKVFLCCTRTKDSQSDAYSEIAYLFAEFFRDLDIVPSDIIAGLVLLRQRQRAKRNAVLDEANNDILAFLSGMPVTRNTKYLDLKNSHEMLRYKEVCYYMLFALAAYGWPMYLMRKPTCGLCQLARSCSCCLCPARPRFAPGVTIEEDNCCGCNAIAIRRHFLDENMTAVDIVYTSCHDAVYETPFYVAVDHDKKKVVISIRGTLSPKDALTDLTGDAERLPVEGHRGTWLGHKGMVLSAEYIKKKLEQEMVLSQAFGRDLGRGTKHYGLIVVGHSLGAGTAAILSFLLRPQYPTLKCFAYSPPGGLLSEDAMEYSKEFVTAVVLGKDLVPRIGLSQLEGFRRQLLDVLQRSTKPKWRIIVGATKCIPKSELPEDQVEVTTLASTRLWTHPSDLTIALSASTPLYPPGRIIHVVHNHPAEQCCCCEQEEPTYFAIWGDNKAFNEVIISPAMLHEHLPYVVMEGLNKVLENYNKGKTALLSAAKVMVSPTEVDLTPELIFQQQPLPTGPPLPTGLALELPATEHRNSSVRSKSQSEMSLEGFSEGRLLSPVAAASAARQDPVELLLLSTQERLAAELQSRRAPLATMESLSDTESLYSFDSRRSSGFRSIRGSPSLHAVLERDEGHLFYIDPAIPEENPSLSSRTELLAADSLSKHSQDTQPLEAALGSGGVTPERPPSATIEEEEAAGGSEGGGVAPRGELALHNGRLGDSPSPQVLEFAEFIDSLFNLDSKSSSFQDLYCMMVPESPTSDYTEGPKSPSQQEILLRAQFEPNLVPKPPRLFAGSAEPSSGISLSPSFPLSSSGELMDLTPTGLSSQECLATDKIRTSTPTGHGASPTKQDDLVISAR

[6] = target: T3, Diacylglycerol lipase-alpha (Mus musculus); test: Inhibition of DAGLalpha in mouse brain assessed as >15 average spectral count at 5 uM treated for 30 mins by ABPP-MudPIT assay; assay type: tissue-based
[7] = target: Phosphatidylserine lipase ABHD16A (Homo sapiens, UniProt O95870); test: Inhibition of recombinant BAT5 transfected in HEK293T cells by SDS-PAGE using rhodamine-tagged FP probe; assay type: cell-based, HEK-293T
Phosphatidylserine lipase ABHD16A, sequence (O95870 whole entry): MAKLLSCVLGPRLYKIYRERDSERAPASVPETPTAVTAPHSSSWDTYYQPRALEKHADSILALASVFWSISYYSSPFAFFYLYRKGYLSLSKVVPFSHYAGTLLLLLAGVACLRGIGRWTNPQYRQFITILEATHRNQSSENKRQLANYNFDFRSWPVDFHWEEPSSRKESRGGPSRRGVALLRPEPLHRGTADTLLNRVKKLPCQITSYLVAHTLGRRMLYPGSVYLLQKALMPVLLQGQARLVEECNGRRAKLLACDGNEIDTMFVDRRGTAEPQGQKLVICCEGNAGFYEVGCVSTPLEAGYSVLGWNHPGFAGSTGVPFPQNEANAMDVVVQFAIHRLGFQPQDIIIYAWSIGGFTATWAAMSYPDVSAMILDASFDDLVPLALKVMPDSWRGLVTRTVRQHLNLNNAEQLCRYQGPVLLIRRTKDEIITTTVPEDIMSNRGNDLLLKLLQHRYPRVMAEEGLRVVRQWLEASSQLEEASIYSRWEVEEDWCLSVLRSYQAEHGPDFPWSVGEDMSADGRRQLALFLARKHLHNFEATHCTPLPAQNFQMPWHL
Procedure, shortened: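 HEK293T cells were transfected with cDNA for the target hydrolase. The transfected proteome was treated with inhibitor across 0.01-100 μM, then labeled with rhodamine-tagged fluorophosphonate probe (FP-Rh). Loss of probe labeling was read to give IC50. Values are means ± standard errors of three independent experiments.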

[8] = target: Diacylglycerol lipase-beta (Homo sapiens) (UniProt Q8NCG7); test: Inhibition of recombinant DAGLbeta overexpressed in african green monkey COS7 cells assessed as accumulation of 2-arachidonoylglycerol […]; assay type: cell-based; details: COS-7
Diacylglycerol lipase-beta (Homo sapiens), sequence (Q8NCG7 whole entry): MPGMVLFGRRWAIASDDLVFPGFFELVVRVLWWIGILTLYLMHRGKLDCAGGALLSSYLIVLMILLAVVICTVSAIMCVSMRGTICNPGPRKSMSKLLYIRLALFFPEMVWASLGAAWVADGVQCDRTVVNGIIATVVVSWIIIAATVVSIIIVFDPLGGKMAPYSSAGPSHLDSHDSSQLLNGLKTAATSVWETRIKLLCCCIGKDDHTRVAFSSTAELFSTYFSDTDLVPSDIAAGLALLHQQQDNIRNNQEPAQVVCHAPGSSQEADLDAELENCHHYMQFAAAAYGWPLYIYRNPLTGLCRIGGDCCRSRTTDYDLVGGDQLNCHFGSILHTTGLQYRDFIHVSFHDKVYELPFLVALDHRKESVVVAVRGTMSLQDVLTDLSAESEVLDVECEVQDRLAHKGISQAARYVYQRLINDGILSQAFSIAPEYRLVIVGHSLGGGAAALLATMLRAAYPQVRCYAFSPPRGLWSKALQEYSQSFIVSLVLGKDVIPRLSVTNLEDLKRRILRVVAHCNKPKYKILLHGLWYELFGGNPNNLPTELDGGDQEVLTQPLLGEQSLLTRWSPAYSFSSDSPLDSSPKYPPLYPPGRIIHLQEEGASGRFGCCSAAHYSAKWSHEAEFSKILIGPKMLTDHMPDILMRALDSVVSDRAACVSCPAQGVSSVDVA

Row | SMILES | Activity [1] | Activity [2] | Activity [3] | Activity [4] | Activity [5] | Activity [6] | IC50 [7] [µM] | Activity [8]
1 | CCCCCCCCCCC[C@@H](C[C@@H]1OC(=O)[C@H]1CCCCCC)OC(=O)[C@H](CC(C)C)NC=O [ORLISTAT] | Active | Active | Active | Active | inactive | inactive | 0.03 | Active
2 | O=C(NCCCCCCNC(=O)ON=C1CCCCC1)ON=C1CCCCC1 | Active | Active | Active | Active | inactive | inactive | 23 | Active
